The text below walks through data of ChEMBL document CHEMBL1144816, “Potential anticancer activity of naturally occurring and semisynthetic derivatives of aculeatins A and B from Amomum aculeatum” (2008).

Assay [1] relates to LNCaP. The experiment in a line: Cytotoxicity against human LNCaP cells. It is filed as functional. The settings on record: read-out: ED50 (the source's name).
Assay [2] deals with Lu1. The experiment in a line: Cytotoxicity against human Lu1 cells. It is filed as functional. As to conditions: read-out: ED50 (the source's name).
The subject of assay [3] is MCF7. Briefly: Cytotoxicity against human MCF7 cells. The settings on record: read-out: ED50 (the source's name). The format is functional.
Assay [4] relates to Lu1. The experiment in a line: Inhibition of human Lu1 cells propagated in hollow fibers via intraperitoneal site of immunodeficient mouse at 6.25 to 50 mg/kg after 3 to 6 days. The format is functional, organism-based. In outline: (§1)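 Lu1, LNCaP or MCF-7 cells in hollow fibers implanted subcutaneously or intraperitoneally in immunodeficient mice. Dosing was once daily by intraperitoneal injection at 6.25, 12.5, 25 or 50 mg/kg on days 3–6 after implantation. Growth inhibition was measured against vehicle-treated animals.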

Assay [5] has as its system MCF7. The experiment in a line: Inhibition of human MCF7 cells propagated in hollow fibers via intraperitoneal site of immunodeficient mouse at 6.25 to 50 mg/kg after 3 to 6 days. The format is functional. As to conditions: dose mg/kg 6.25-50. In short, it runs like this:
as §1

In assay [6] the test system is LNCaP. The experiment in a line: Inhibition of human LNCaP cells propagated in hollow fibers via subcutaneous site of immunodeficient mouse at 6.25 to 50 mg/kg after 3 to 6 days. The format is functional, organism-based. In outline: as §1
Assay [7] has as its system MCF7. Briefly: Inhibition of human MCF7 cells propagated in hollow fibers via subcutaneous site of immunodeficient mouse at 6.25 to 50 mg/kg after 3 to 6 days. The format is functional, organism-based. In outline: as §1
Assay [8] has as its system Lu1. The experiment in a line: Inhibition of human Lu1 cells propagated in hollow fibers via subcutaneous site of immunodeficient mouse at 6.25 to 50 mg/kg after 3 to 6 days. The format is functional, organism-based. In outline:
as §1

Assay [9] can be described thus: Antitumor activity against human A2780S cells xenografted in mouse at 3 mg/kg relative to control. The format is functional, A2780. In outline:
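Mice bearing human A2780S ovarian carcinoma xenografts; dosed at 3 mg/kg/injection; activity read out as log cell kill versus control; run per a previously published protocol.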
A general note: In xenograft studies the graft and the host belong to different species.

A further assay relates to P388. Briefly: Antitumor activity against mouse P388 lymphocytic leukemia model at 15 mg/kg, ip relative to control. As to conditions: route intraperitoneal. The format is functional. In outline:
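Murine P388 lymphocytic leukemia in vivo. Compound given by intraperitoneal injection at 15 mg/kg/injection. Activity expressed as T/C (%) relative to control.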

In assay [10] the test system is LNCaP. The experiment in a line: Inhibition of human LNCaP cells propagated in hollow fibers via intraperitoneal site of immunodeficient mouse at 6.25 to 50 mg/kg after 3 to 6 days. It is filed as functional, organism-based. In short, it runs like this: as §1

Active and inactive are the calls of the source. The rule behind the calls is not given here.

Regarding `CCCCCCCCCCCCC[C@@H]1C[C@@H](OC(=O)c2c(Br)c(Br)c(Br)c(Br)c2C(=O)O)C[C@]2(CCC3(C=CC(=O)C=C3)O2)O1`, the EC50 worked out at 5100 nM in the assay with LNCaP [1] (Homo sapiens, LNCaP); 10300 nM in the assay with Lu1 [2] (Homo sapiens, Lu1); 4700 nM in the assay on MCF7 [3] (Homo sapiens, MCF7).

Turning to `CCCCCCCCCCCCC[C@@H]1C[C@@H](OC(=O)c2cc(F)c(Cl)nc2Cl)C[C@]2(CCC3(C=CC(=O)C=C3)O2)O1`, the EC50 in the assay with LNCaP [1] (Homo sapiens, LNCaP) stood at 17900 nM; in the assay with Lu1 [2] (Homo sapiens, Lu1), 22200 nM; in the assay on MCF7 [3] (Homo sapiens, MCF7), 14600 nM.

On to `CCCCCCCCCCCCC[C@@H]1C[C@@H](OC(C)=O)C[C@@]2(CCC3(C=CC(=O)C=C3)O2)O1`, for which the EC50 was 2200 nM in the assay with LNCaP [1] (Homo sapiens, LNCaP); 5700 nM in the assay on Lu1 [2] (Homo sapiens, Lu1); 3500 nM with MCF7 [3] (Homo sapiens, MCF7).

Take `CCCCCCCCCCCCC[C@@H]1C[C@@H](OC(=O)COCC(=O)O)C[C@]2(CCC3(C=CC(=O)C=C3)O2)O1`: the EC50 was found to be 1900 nM in the assay on LNCaP [1] (Homo sapiens, LNCaP); 3400 nM with Lu1 [2] (Homo sapiens, Lu1); 1300 nM in the assay with MCF7 [3] (Homo sapiens, MCF7).

With `CCCCCCCCCCCCC[C@@H]1C[C@@H](OC(=O)[C@@]23CC[C@@](C)(C(=O)O2)C3(C)C)C[C@]2(CCC3(C=CC(=O)C=C3)O2)O1`, the EC50 in the assay on LNCaP [1] (Homo sapiens, LNCaP) stood at 3000 nM; with Lu1 [2] (Homo sapiens, Lu1), 4000 nM; in the assay on MCF7 [3] (Homo sapiens, MCF7), 3200 nM.

As for `CCCCCCCCCCCCC[C@@H]1C[C@@H](OC(C)=O)C[C@]2(CCC3(C=CC(=O)C=C3)O2)O1`, the EC50 came to 1100 nM in the assay on LNCaP [1] (Homo sapiens, LNCaP); 2600 nM in the assay with Lu1 [2] (Homo sapiens, Lu1); 1500 nM with MCF7 [3] (Homo sapiens, MCF7).

On to `CCCCCCCCCCCCC[C@@H]1CC(=O)C[C@]2(CCC3(C=CC(=O)C=C3)O2)O1`, for which the EC50 turned out to be 22100 nM with LNCaP [1] (Homo sapiens, LNCaP); 30500 nM in the assay on Lu1 [2] (Homo sapiens, Lu1); 7500 nM in the assay with MCF7 [3] (Homo sapiens, MCF7).

Take `CCCCCCCCCCCCC[C@@H]1C[C@@H](OC(=O)c2ccc(Br)cc2)C[C@]2(CCC3(C=CC(=O)C=C3)O2)O1`: the EC50 worked out at 800 nM with LNCaP [1] (Homo sapiens, LNCaP); 1300 nM with Lu1 [2] (Homo sapiens, Lu1); 700 nM in the assay with MCF7 [3] (Homo sapiens, MCF7).

On to `CCCCCCCCCCCCC[C@@H]1C[C@@H](OC(=O)c2c(Cl)c(Cl)c(Cl)c(Cl)c2C(=O)O)C[C@]2(CCC3(C=CC(=O)C=C3)O2)O1`, for which the EC50 stood at 5800 nM in the assay with LNCaP [1] (Homo sapiens, LNCaP); 12800 nM with Lu1 [2] (Homo sapiens, Lu1); 4800 nM in the assay with MCF7 [3] (Homo sapiens, MCF7).

Regarding `CCCCCCCCCCC[C@@H]1C[C@H](O)C[C@@]2(CCC3(C=CC(=O)C=C3)O2)O1` (relative stereo) [ACULEATIN E], the EC50 with LNCaP [1] (Homo sapiens, LNCaP) stood at 1800 nM; in the assay with Lu1 [2] (Homo sapiens, Lu1) it was 1800 nM; with MCF7 [3] (Homo sapiens, MCF7), 500 nM.

For `CCCCCCCCCCC[C@@H]1C[C@@H](O)C[C@]2(CCC3(C=CC(=O)C=C3)O2)O1` (relative stereo) [ACULEATIN F], the EC50 was determined as 700 nM in the assay on LNCaP [1] (Homo sapiens, LNCaP); 1000 nM in the assay on Lu1 [2] (Homo sapiens, Lu1); 500 nM in the assay with MCF7 [3] (Homo sapiens, MCF7).

`CCCCCCCCCCCCC[C@@H]1C[C@@H](O)C[C@@]2(CC[C@]3(C=CC(=O)C[C@@H]3O)O2)O1` (relative stereo) [ACULEATOL E]: the EC50 with LNCaP [1] (Homo sapiens, LNCaP) worked out at 4400 nM; in the assay on Lu1 [2] (Homo sapiens, Lu1), 1800 nM; with MCF7 [3] (Homo sapiens, MCF7), 3900 nM.

In the case of `CCCCCCCCCCCCCCC[C@@H](O)CC1(OC)CCC2(C=CC(=O)C=C2)O1` (stereo in doubt; 6), the EC50 in the assay with LNCaP [1] worked out at 700 nM; in the assay with Lu1 [2], 900 nM; with MCF7 [3] it was 900 nM.

Take `CCCCCCCCCCCCCCC[C@@H](O)CC1(OC)CCC2(C=CC(=O)C=C2)O1` (stereo in doubt; 7): the EC50 stood at 900 nM in the assay with LNCaP [1] (Homo sapiens, LNCaP); 500 nM in the assay with Lu1 [2] (Homo sapiens, Lu1); 700 nM in the assay with MCF7 [3] (Homo sapiens, MCF7).

The term Inhibition denotes the relative decrease from the control value, in per cent. A word on the T/C: it is the ratio of treated to control. Consider `CCCCCCCCCCCCC[C@@H]1C[C@@H](O)C[C@]2(CCC3(C=CC(=O)C=C3)O2)O1` [ACULEATIN A], for which the EC50 with LNCaP [1] (Homo sapiens, LNCaP) was determined as 500 nM; with Lu1 [2] (Homo sapiens, Lu1) it was 1000 nM; with MCF7 [3] (Homo sapiens, MCF7) it was 200 nM. Moreover, the outcome in the assay on Lu1 [4], with LNCaP [6], in the assay on MCF7 [7], in the assay with Lu1 [8] and in the assay with LNCaP [10] was inactive. For the same compound, in the assay with MCF7 [5], the Inhibition was determined as 10%. For the same compound, the LCK in [9] was 0.4. Also, the T/C in the assay with P388 turned out to be 122%.

With `CCCCCCCCCCCCC[C@@H]1C[C@@H](O)C[C@@]2(CCC3(C=CC(=O)C=C3)O2)O1` [ACULEATINS B], the EC50 in the assay on LNCaP [1] (Homo sapiens, LNCaP) was 1200 nM; in the assay on Lu1 [2] (Homo sapiens, Lu1), 3100 nM; in the assay on MCF7 [3] (Homo sapiens, MCF7), 1900 nM.
